ChEMBL document CHEMBL1126036, “Quinolone antibacterial agents. Synthesis and structure-activity relationships of a series of amino acid prodrugs of racemic and chiral 7-(3-amino-1-pyrrolidinyl)quinolones. Highly soluble quinolone prodrugs with in vivo pseudomonas activity” (J Med Chem, 1992)

Columns and labels:
[1] = Solubility (in 0.1 N HCl); format: physicochemical; conditions: read-out: S
Procedure, shortened: (§1)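 Solubility was measured either from HPLC peak areas at equilibrium or by a conventional weight-per-volume method. All solutions were held for 24 h before measurement.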

[2] = Solubility (at pH 4); format: physicochemical; conditions: buffer, read-out: S; procedure, shortened: as §1
Escherichia coli [3] = test: In vitro antibacterial activity against gram negative Escherichia coli Vogel.; format: functional
Enterococcus faecalis = test: In vitro antibacterial activity against gram positive Enterococcus faecalis MGH-2.; format: functional
[4] = target: DNA gyrase (Escherichia coli) (UniProt P0AES6+P0AES4); test: In vitro concentration inhibiting DNA gyrase induced cleavage in Escherichia coli H560.; format: functional
Procedure, shortened: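 DNA gyrase test run as described in earlier work. The value is the drug concentration (µg/mL) needed to cause DNA cleavage.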

Enterobacter cloacae = test: In vitro antibacterial activity against gram negative Enterobacter cloacae MA 2646.; format: functional
Klebsiella pneumoniae = test: In vitro antibacterial activity against gram negative Klebsiella pneumoniae MGH-2.; format: functional
Escherichia coli [5] = test: In vivo potency against acute systemic infection in mouse caused by Escherichia coli Vogel on oral administration by gavage.; format: functional; conditions: read-out: PD50
Procedure, shortened: (§2)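 Acute systemic mouse infection. A single oral dose was given by gavage at the time of challenge. Potency is reported as the median protective dose (PD50, mg/kg), determined by earlier published methods.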

Streptococcus pneumoniae [6] = test: In vivo potency against acute systemic infection in mouse caused by Streptococcus pneumoniae SV-1 on oral administration by gavage.; format: functional; conditions: read-out: PD50; procedure, shortened: as §2
Streptococcus pneumoniae [7] = test: In vivo potency against acute systemic infection in mouse caused by Streptococcus pneumoniae SV-1 on subcutaneous injection.; format: functional; conditions: sc, read-out: PD50
Procedure, shortened: (§3)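 Acute systemic mouse infection. A single subcutaneous dose was injected at the time of challenge. Potency is reported as the median protective dose (PD50, mg/kg), determined by earlier published methods.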

Escherichia coli [8] = test: In vivo potency against acute systemic infection in mouse caused by Escherichia coli vogel on subcutaneous injection.; format: functional; conditions: sc, read-out: PD50; procedure, shortened: as §3
Pseudomonas aeruginosa = test: In vitro antibacterial activity against gram negative Pseudomonas aeruginosa UI-18.; format: functional
Providencia rettgeri = test: In vitro antibacterial activity against gram negative Providencia rettgeri M-1771.; format: functional
Staphylococcus aureus [9] = test: In vitro antibacterial activity against gram positive Staphylococcus aureus H-228.; format: functional
Streptococcus pyogenes = test: In vitro antibacterial activity against gram positive Streptococcus pyogenes C-203.; format: functional
Staphylococcus aureus [10] = test: In vitro antibacterial activity against gram positive Staphylococcus aureus UC76.; format: functional
Streptococcus pneumoniae [11] = test: In vitro antibacterial activity against gram positive Streptococcus pneumoniae SV-1.; format: functional
[12] = Aqueous solubility; format: physicochemical; conditions: water (aqueous); read-out: S; procedure, shortened: as §1
[13] = Solubility (at pH 7.4); format: physicochemical; conditions: buffer, read-out: S; procedure, shortened: as §1
Mus musculus [14] = test: In vivo potency against acute systemic infection in mouse caused by Streptococcus pyogenes C-203 on oral administration by gavage; format: functional; conditions: read-out: PD50; procedure, shortened: as §2
Mus musculus [15] = test: In vivo potency against acute systemic infection in mouse caused by Streptococcus pyogenes C-203 on subcutaneous injection; format: functional; conditions: sc, read-out: PD50; procedure, shortened: as §3

| Structure (SMILES) | solubility [1] | solubility [2] | MIC (Escherichia coli [3]) | MIC (Enterococcus faecalis) | Cleavage [4] | MIC (Enterobacter cloacae) | MIC (Klebsiella pneumoniae) | ED50 (Escherichia coli [5]) | ED50 (Streptococcus pneumoniae [6]) | ED50 (Streptococcus pneumoniae [7]) | ED50 (Escherichia coli [8]) | MIC (Pseudomonas aeruginosa) | MIC (Providencia rettgeri) | MIC (Staphylococcus aureus [9]) | MIC (Streptococcus pyogenes) | MIC (Staphylococcus aureus [10]) | MIC (Streptococcus pneumoniae [11]) | solubility [12] | solubility [13] | further results |
| --- | --- | --- | --- | --- | --- | --- | --- | --- | --- | --- | --- | --- | --- | --- | --- | --- | --- | --- | --- | --- |
| C[C@@H](N)C(=O)NC1CCN(c2c(F)cc3c(=O)c(C(=O)O)cn(C4CC4)c3c2F)C1.Cl.O (stereo not given in full) | 3.6 mg/mL | 19.4 mg/mL | 0.2 µg/mL | 0.025 µg/mL | 2.5 µg/mL | 0.4 µg/mL | 0.4 µg/mL | 31 mg/kg | > 100 mg/kg | 1 mg/kg | 2 mg/kg | 1.6 µg/mL | 0.8 µg/mL | 0.05 µg/mL | 0.006 µg/mL | 0.006 µg/mL | 0.013 µg/mL | 42 mg/mL | – | – |
| Cl.NCCCC[C@H](N)C(=O)NC1CCN(c2c(F)cc3c(=O)c(C(=O)O)cn(C4CC4)c3c2F)C1.O (stereo not given in full) | – | – | 6.3 µg/mL | 6.3 µg/mL | – | 3.1 µg/mL | 12.5 µg/mL | – | – | – | – | 12.5 µg/mL | 12.5 µg/mL | 0.4 µg/mL | 6.3 µg/mL | 0.2 µg/mL | 6.3 µg/mL | – | – | – |
| Cl.NCCCC[C@H](N)C(=O)NC1CCN(c2cc3c(cc2F)c(=O)c(C(=O)O)cn3C2CC2)C1.O (stereo not given in full) | 69 mg/mL | > 100 mg/mL | 12.5 µg/mL | > 25 µg/mL | – | 12.5 µg/mL | 12.5 µg/mL | 10 mg/kg | > 100 mg/kg | 12 mg/kg | 1 mg/kg | 25 µg/mL | 25 µg/mL | 25 µg/mL | 12.5 µg/mL | 3.1 µg/mL | 25 µg/mL | 93 mg/mL | 0.11 mg/mL | – |
| Cl.NCC(=O)NC1CCN(c2c(F)cc3c(=O)c(C(=O)O)cn(C4CC4)c3c2F)C1.O (stereo not given) | 4.6 mg/mL | 20 mg/mL | 0.2 µg/mL | 0.4 µg/mL | 5 µg/mL | 0.2 µg/mL | 0.4 µg/mL | 1 mg/kg | 29 mg/kg | 16 mg/kg | 0.4 mg/kg | 1.6 µg/mL | 0.4 µg/mL | 0.4 µg/mL | 0.2 µg/mL | 0.1 µg/mL | 0.4 µg/mL | 33 mg/mL | – | – |
| Cl.Nc1c(F)c(N2CC[C@H](N)C2)c(F)c2c1c(=O)c(C(=O)O)cn2C1CC1.O | 0.25 mg/mL | 2.3 mg/mL | 0.003 µg/mL | 0.025 µg/mL | 0.1 µg/mL | 0.003 µg/mL | 0.013 µg/mL | 1.2 mg/kg | 10 mg/kg | 6 mg/kg | 0.4 mg/kg | 0.025 µg/mL | 0.025 µg/mL | 0.006 µg/mL | 0.013 µg/mL | 0.003 µg/mL | 0.006 µg/mL | 2.5 mg/mL | 0.05 mg/mL | ED50 (Mus musculus [14]): 18 mg/kg; ED50 (Mus musculus [15]): 5.5 mg/kg |
| Cl.N[C@@H](Cc1ccccc1)C(=O)NC1CCN(c2c(F)cc3c(=O)c(C(=O)O)cn(C4CC4)c3c2F)C1.O (stereo not given in full) | 7.2 mg/mL | 21 mg/mL | 0.8 µg/mL | 25 µg/mL | 7.5 µg/mL | 1.6 µg/mL | 1.6 µg/mL | 5 mg/kg | – | – | 1 mg/kg | 25 µg/mL | 3.1 µg/mL | 3.1 µg/mL | > 25 µg/mL | 1.6 µg/mL | > 25 µg/mL | 31 mg/mL | – | – |
| C[C@H](N)C(=O)N[C@@H]1CCN(c2c(F)c(N)c3c(=O)c(C(=O)O)cn(C4CC4)c3c2F)C1.Cl.O | 3.2 mg/mL | 71 mg/mL | 0.4 µg/mL | 0.4 µg/mL | 5 µg/mL | 0.8 µg/mL | 0.8 µg/mL | 2.2 mg/kg | 18 mg/kg | 7.7 mg/kg | 0.5 mg/kg | 3.1 µg/mL | 1.6 µg/mL | 0.4 µg/mL | 0.2 µg/mL | 0.025 µg/mL | 0.2 µg/mL | 21 mg/mL | 0.04 mg/mL | ED50 (Mus musculus [14]): 20 mg/kg; ED50 (Mus musculus [15]): 6.3 mg/kg |
| Cl.N[C@@H](Cc1ccccc1)C(=O)NC1CCN(c2cc3c(cc2F)c(=O)c(C(=O)O)cn3C2CC2)C1.O (stereo not given in full) | 9.2 mg/mL | 66 mg/mL | 0.8 µg/mL | 0.4 µg/mL | 25 µg/mL | 0.8 µg/mL | 3.1 µg/mL | 5 mg/kg | > 50 mg/kg | 5 mg/kg | 1 mg/kg | 6.3 µg/mL | 3.1 µg/mL | 0.8 µg/mL | 0.4 µg/mL | 0.2 µg/mL | 0.4 µg/mL | 44 mg/mL | 0.3 mg/mL | – |
| Cl.NCC(=O)NC1CCN(c2c(F)c(N)c3c(=O)c(C(=O)O)cn(C4CC4)c3c2F)C1.O (stereo not given) | 3.5 mg/mL | 69 mg/mL | 0.2 µg/mL | 0.4 µg/mL | 5 µg/mL | 0.2 µg/mL | 0.4 µg/mL | 1 mg/kg | 29 mg/kg | 16 mg/kg | 0.4 mg/kg | 1.6 µg/mL | 0.4 µg/mL | 0.4 µg/mL | 0.2 µg/mL | 0.1 µg/mL | 0.4 µg/mL | 17 mg/mL | 0.07 mg/mL | ED50 (Mus musculus [14]): 36 mg/kg; ED50 (Mus musculus [15]): 8.1 mg/kg |
| C[C@@H](N)C(=O)NC1CCN(c2cc3c(cc2F)c(=O)c(C(=O)O)cn3C2CC2)C1.Cl.O (stereo not given in full) | > 100 mg/mL | > 100 mg/mL | 0.8 µg/mL | 0.2 µg/mL | 1 µg/mL | 0.8 µg/mL | 0.8 µg/mL | > 100 mg/kg | > 100 mg/kg | 3.1 mg/kg | 4.1 mg/kg | 1.6 µg/mL | 1.6 µg/mL | 0.4 µg/mL | 0.013 µg/mL | 0.05 µg/mL | 0.025 µg/mL | > 100 mg/mL | 0.24 mg/mL | – |
| C[C@H](N)C(=O)N[C@H]1CCN(c2c(F)cc3c(=O)c(C(=O)O)cn(C4CC4)c3c2F)C1.Cl.O | 5.4 mg/mL | 19 mg/mL | 0.1 µg/mL | 0.1 µg/mL | 2.5 µg/mL | 0.1 µg/mL | 0.2 µg/mL | 1 mg/kg | 25 mg/kg | 9 mg/kg | 0.4 mg/kg | 0.1 µg/mL | 0.2 µg/mL | 0.1 µg/mL | 0.1 µg/mL | 0.025 µg/mL | 0.1 µg/mL | 33 mg/mL | 0.07 mg/mL | – |
| Cl.NCC(=O)NC1CCN(c2cc3c(cc2F)c(=O)c(C(=O)O)cn3C2CC2)C1.O (stereo not given) | > 100 mg/mL | > 100 mg/mL | 0.4 µg/mL | 1.6 µg/mL | 2.5 µg/mL | 0.4 µg/mL | 0.8 µg/mL | 6.3 mg/kg | > 100 mg/kg | 18 mg/kg | 1.1 mg/kg | 1.6 µg/mL | 1.6 µg/mL | 3.1 µg/mL | 0.1 µg/mL | 0.4 µg/mL | 0.4 µg/mL | > 100 mg/mL | 0.22 mg/mL | – |
| Cl.NCC(=O)NC1CCN(c2nc3c(cc2F)c(=O)c(C(=O)O)cn3C2CC2)C1.O (stereo not given) | 67 mg/mL | > 200 mg/mL | 0.2 µg/mL | 0.8 µg/mL | 2.5 µg/mL | 0.4 µg/mL | 0.4 µg/mL | – | 37 mg/kg | 10 mg/kg | – | 3.1 µg/mL | 0.8 µg/mL | 1.6 µg/mL | 0.1 µg/mL | 0.4 µg/mL | 0.8 µg/mL | > 200 mg/mL | – | – |
| Cl.N[C@@H]1CCN(c2c(F)cc3c(=O)c(C(=O)O)cn(C4CC4)c3c2F)C1.O | – | – | 0.013 µg/mL | 0.05 µg/mL | 0.5 µg/mL | 0.006 µg/mL | 0.013 µg/mL | 0.9 mg/kg | 14 mg/kg | 9 mg/kg | 0.2 mg/kg | 0.1 µg/mL | 0.025 µg/mL | 0.05 µg/mL | 0.05 µg/mL | 0.006 µg/mL | 0.025 µg/mL | 11 mg/mL | – | – |
| C[C@H](N)C(=O)N[C@@H]1CCN(c2c(F)cc3c(=O)c(C(=O)O)cn(C4CC4)c3c2F)C1.Cl.O | 6 mg/mL | 30 mg/mL | 0.4 µg/mL | 0.8 µg/mL | 2.5 µg/mL | 0.2 µg/mL | 0.8 µg/mL | 1 mg/kg | 25 mg/kg | 19 mg/kg | 0.6 mg/kg | 3.1 µg/mL | 0.8 µg/mL | 0.8 µg/mL | 0.4 µg/mL | 0.2 µg/mL | 0.4 µg/mL | 29 mg/mL | 0.07 mg/mL | – |
